Source: ChEMBL document CHEMBL4513216, “Probing the Open Global Health Chemical Diversity Library for Multistage-Active Starting Points for Next-Generation Antimalarials” (ACS Infect Dis, 2020)

Assay: Toxicity liver stage against HepG2, at 10uM
Assay type: cell-based
Design: test concentration 10 uM, cell line HepG2-A16-CD81EGFP
Conditions: human, HepG2-A16-CD81EGFP cells; read-out: INHIBITION
How it was run: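 Uninfected HepG2-A16-CD81EGFP cells, 3 × 10^3 per well, 1536-well, plated on prespotted compound at 10 μM final, parasite-free screening media added to match infected plates; puromycin 10 μM positive, DMSO 0.5% negative; run in parallel with 48 h PbLuc assay at 37 °C, 5% CO2; viability by CellTiter-Glo luminescence, normalized to controls.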

Row | SMILES | cytotoxicity at 10 µM
1 | O=C1CO[C@H]2CN(Cc3cccnc3)C[C@H]2N1 | -4%
2 | Cn1nc(-c2ccccc2)c(Br)c1C(=O)O | -48.3%
3 | Cc1n[nH]c2c1C(c1cccnc1)SCC(=O)N2 (configuration not stated) | -7.46%
4 | COc1ccc(N2CCN(C(=O)COc3nccc(C)n3)CC2)cc1 | -6.16%
5 | COC(CNC(=O)C1CCN(S(C)(=O)=O)CC1)c1ccc(C)s1 (configuration not stated) | -0.0506%
6 | O=C(c1ccnnc1)N1C[C@@H](OCc2cccnc2)[C@H]2OCCC[C@H]21 | 5.03%
7 | CC1(C)OCC(CNC(=O)c2cnn(-c3cc(Cl)ccc3Cl)c2N)O1 (configuration not stated) | 2.84%
8 | CC(C)N1CCc2c(C#N)c(NCc3ccco3)n3cnnc3c2C1 | -2.02%
9 | Cc1nc2[nH]cnc(NCCN3CCOCC3)c-2n1 | 3.22%
10 | Cc1cn([C@@H]2CC3(CCNCC3)OC[C@@]2(C)O)c(=O)[nH]c1=O | -5.6%
11 | O=C1CCOC[C@]2(CN(Cc3ccccc3)C[C@H]2c2ccccc2)N1 | -14.1%
12 | Cc1noc(C)c1-c1nc(C2CCCN(C(=O)CN)C2)ccc1CO (configuration not stated) | -3.11%
13 | CCn1cc(S(=O)(=O)N2CCC(C3CCCCN(C)C3=O)CC2)c(C)n1 (configuration not stated) | 6.58%
14 | CN([C@@H]1CC[C@@H](N2CCCC2)[C@@H]1O)S(=O)(=O)c1ccccc1 | -4.29%
15 | Cc1cc(C)nc(C2CCN(c3ccncn3)C2)n1 (configuration not stated) | -0.419%
16 | CC(=O)Nc1nc(C2CCN(C(=O)C3CCC3)CC2)cs1 | -2.36%
17 | COCC(=O)N1CCCC(c2cccc(-n3ccnc3)n2)C1 (configuration not stated) | -9.69%
18 | OC1(Cn2ccc3ccncc32)CCN(Cc2ccccn2)CC1 | 2.42%
19 | CN1CCN(C(=O)CCC(=O)c2cccs2)Cc2ccccc21 | -57.8%
20 | Cc1ccccc1CN1CCCN(S(=O)(=O)N(C)C2CCCCC2)CC1 | 11.5%
21 | COc1c(C(=O)NC(C)CC(=O)c2cccs2)c(C)nn1C (configuration not stated) | -10.1%
22 | Cc1csc(CCNC(=O)N2CCC(C(N)=O)CC2)n1 | -2.71%

Row | SMILES | cytotoxicity at 10 µM
23 | Cc1cccc(CCC(=O)Nc2ccnn2C2CCS(=O)(=O)C2)c1 (configuration not stated) | 0.499%
24 | O=C(NCCNc1ccccn1)NC1CCOC2(CCCCC2)C1 (configuration not stated) | -8.8%
25 | NC(=O)C1CN(c2ccc3cc(Br)ccc3n2)CCO1 (configuration not stated) | 4.94%
26 | CC1CCCN(C(=O)c2ccc(N(C)Cc3cnn(C)c3)nc2)C1 (configuration not stated) | 2.22%
27 | CSCCc1ccc(NC(=O)NC(C)Cn2cncn2)cc1 (configuration not stated) | 2.56%
28 | Cc1c(Br)cccc1S(=O)(=O)NCc1ccnn1C | 43%
29 | CC(NC(=O)Cc1ccon1)c1ccc(OCC2CC2)c(F)c1 (configuration not stated) | 5.47%
30 | O=C(NCCc1nnc2n1CCC2)NCC1(c2ccccc2)CC1 | -7.35%
31 | CC(C)c1ncncc1C(=O)NCCN1CCCCC1C (configuration not stated) | -6.06%
32 | CSCC(CCO)NC(=O)Nc1ccc(C)cc1Br (configuration not stated) | -11.8%
33 | CNc1cc(N2CCCC2CNCc2cccs2)ncn1 (configuration not stated) | -12.3%
34 | CCN(CC)Cc1ccc(C(=O)NC2CCc3cc(Br)ccc32)o1 (configuration not stated) | -3.3%
35 | CN(C)S(=O)(=O)c1ccc2c(c1)N(Cc1nccn1C)CC2 | -3.42%
36 | COc1ccccc1-c1cc(NC(=O)CCC2CCCO2)[nH]n1 (configuration not stated) | -0.394%
37 | CCn1nc2c(cc1=O)CN(Cc1ccc(-n3cccn3)cc1)CC2 | -134%
38 | Cc1cc(C)n(-c2ccc(C(C)NS(N)(=O)=O)cc2)n1 (configuration not stated) | -7.76%
39 | Cc1ccc(C)c(CS(=O)(=O)CC(=O)Nc2ccc(F)cc2F)c1 | 3.28%
40 | COc1cc(OC)c(CNC(=O)NCC(=O)N(C)C)c(OC)c1 | 3.27%
41 | CCOC(C)c1noc(CN(C)C(=O)C2C(C)(C)C2(C)C)n1 (configuration not stated) | 9.5%
42 | CC(C)COC(C)C(=O)NCCNC(=O)C(C)C (configuration not stated) | -15.2%
43 | Cc1cc(C)n(Cc2ccc(C(=O)NCCN3CCOCC3)cc2)n1 | -14.8%
44 | CCc1nnc2n1CCN(C(=O)c1cnc3ccccc3n1)C2 | -7.7%

Row | SMILES | cytotoxicity at 10 µM
45 | COCCN1CC[C@@H]2OC[C@H](C(=O)N(C)Cc3ccccn3)C[C@@H]2C1 | -98.5%
46 | O=C1CO[C@@H]2CNC[C@H]2N1CC1CC1 | -95.7%
47 | Cc1ncsc1CN1C[C@@H]2CN(S(C)(=O)=O)CCO[C@@H]2C1 | -105%
48 | Cn1cc(CN2C[C@@H]3CCC[C@@H](OCc4cccnc4)[C@@H]3C2)cn1 | -107%
49 | CS(=O)(=O)N1C[C@@H](NC(=O)c2ccno2)[C@@H]2OCCC[C@@H]21 | -108%
50 | CN(C)Cc1cnc2n1CCN(C(=O)C1CC=CC1)CC2 | -81.3%
51 | Cc1ccc2c(c1)C1(CCN(C(N)=O)CC1)CN2C(=O)N(C)C | -79.1%
52 | COCCNC(=O)c1cc2c(c3ccccc3n2C)n1C(=O)N(C)C | -72.6%
53 | Cc1cc(C(=O)N2CC[C@@H]3CN(S(C)(=O)=O)CCO[C@@H]3C2)c(C)o1 | 3.52%
54 | CS(=O)(=O)N1CCC2(CC1)CC(CC(=O)NC1CC1)c1ccccc12 (configuration not stated) | -0.105%
55 | Cc1[nH]c2ccccc2c1-c1ccnc(N[C@@H](CO)C(C)C)n1 | -4.19%
56 | CCN(Cc1nc(COC)no1)Cc1ccccc1OCC(=O)O | -51.6%
57 | OC1(CN2CCC(Oc3cccc(C(F)(F)F)c3)CC2)CNCCOC1 (configuration not stated) | -5.43%
58 | Cc1ccnc(CC(C)N(C)c2cc(C3CCNCC3)nc(C)n2)c1 (configuration not stated) | -46.2%
59 | Cc1ccc(CN2C[C@H]3C(=O)N(CC4CC4)C[C@@]3(C(=O)O)C2)c(F)c1F | 7.47%
60 | CCc1nc(NC(=O)NCCc2scnc2C)nn1C | 0.102%
61 | C[C@@H]1CC[C@@H](C)N1C(=O)c1cc(COc2ccccc2)[nH]n1 | 4.82%
62 | CC(C)N1CCC(CC(=O)NC(C(=O)O)c2cccc(F)c2)CC1 (configuration not stated) | -0.114%
63 | c1ccc(CCN2CCN(C3CCOC4(CCOCC4)C3)CC2)cc1 (configuration not stated) | -3.79%
64 | CCN(CCN1CCOCC1)C(=O)c1cccnc1 | 7.42%
65 | Cc1cc(NCCNc2cccnc2)nc(N)n1 | -5.86%
66 | COc1ccc(CN2CCN(C(=O)N(C)C)[C@@H]3CS(=O)(=O)C[C@@H]32)cc1F | 1.24%

Row | SMILES | cytotoxicity at 10 µM
67 | CC(C)(N)C(=O)N1CCCC(C(=O)c2ccc(C(C)(C)C)cc2)C1 (configuration not stated) | -1.1%
68 | CCc1ccc(C(=O)N2CCC(O)(CN3CCOCC3)C(C)(C)C2)[nH]1 (configuration not stated) | 0.542%
69 | COCCOC(=O)N1CCn2nc(CN(C)Cc3nccs3)cc2C1 | 1.32%
70 | Cc1cc(-c2nn(C)c(Cl)c2CN2CC[C@H](CO)[C@@H](O)C2)no1 | 2.45%
71 | C=Cc1ccc(C(=O)N2CCCC(Nc3ccc(F)c(F)c3)C2)cc1 (configuration not stated) | -9.03%
72 | Cc1ccn2cc(C(=O)N3CCCC(Cn4cc(CO)nn4)C3)nc2c1 (configuration not stated) | 2.41%
73 | CC(C)CCn1c(=O)n(CCn2cccc2)c2cc(C(=O)O)cnc21 | -2.95%
74 | Cc1ccc(CN2CCN(Cc3ccncc3)[C@@H]3CS(=O)(=O)C[C@@H]32)cc1 | 6.86%
75 | N[C@@H]1c2ccccc2C2(CCN(C(=O)c3ccc(Cl)cn3)CC2)[C@H]1O | -2.21%
76 | Cc1[nH]c2c(C)ccc(C)c2c1CC(=O)NCCCNc1cccnc1 | 0.0773%
77 | CCN(CC)S(=O)(=O)N1CCCC(c2ccc(C(=O)O)cc2)C1 (configuration not stated) | -7.27%
78 | CN(C)S(=O)(=O)N1CCC2(CCCN(Cc3ccc(F)cc3)C2=O)C1 (configuration not stated) | -9.67%
79 | CC(C)NS(=O)(=O)c1cc(C(=O)O)cc(-c2ccccc2CN(C)C)c1 | 6.41%
80 | CC(CN1CCCC1)C(=O)N1CCC(c2nccn2CC2CC2)CC1 (configuration not stated) | -26.3%
81 | Cc1cc2cc(C(=O)N[C@@H]3CC[C@@H](N4CCOCC4)[C@@H]3O)ccc2o1 | -1.85%
82 | O=C1NCC2(CCCN(Cc3ccccc3F)C2)Oc2ccccc21 (configuration not stated) | 6.12%
83 | CN(Cc1ccccn1)C(=O)c1nc(S(C)(=O)=O)n2ccccc12 | -8.01%
84 | CCn1ccnc1CN1CCN(C(C)C(=O)NC2CCCC2)CC1 (configuration not stated) | -4.86%
85 | Fc1cccc(CN2CCN(Cc3cscn3)CC2)c1 | -0.612%
86 | CN1CCN(c2cc(N3CCCC3CO)ncn2)Cc2ccccc21 (configuration not stated) | -5.22%
87 | CCc1ncc2c(n1)CN(Cc1nc(-c3ccsc3)oc1C)CC2 | -8.6%
88 | O=C(Nc1cccc(CNCc2cccs2)c1)C1CCCC1 | -4.59%

Row | SMILES | cytotoxicity at 10 µM
89 | Cn1ccnc1CN1CCN(c2ccc(C#N)cn2)CC1 | -4.2%
90 | CCCOc1cccc(CNC(=O)CN2CCN(C)CC2C)c1 (configuration not stated) | -7.57%
91 | Cn1cnc(S(=O)(=O)NCCN2CCCCCC2=O)c1Cl | -14.2%
92 | CC(C)C(C(=O)N1CCC(N(C)c2cccnn2)CC1)n1cncn1 (configuration not stated) | -7.44%
93 | CCN1CCC(CNC(=O)C2(c3cccc(C)c3)CC2)C1 (configuration not stated) | 1.42%
94 | Cc1cnn(C2CCCN(C(=O)C3=NN(C)C(=O)CC3)C2)c1 (configuration not stated) | -3.71%
95 | O=C(c1cccc2cccnc12)N1CCCN(c2cccnn2)CC1 | -3.2%
96 | Cc1ccc(CN(Cc2ccccn2)C2CC(C)(C)NC(C)(C)C2)s1 | 2.7%
97 | O=C(NCc1ccco1)[C@@H]1CCO[C@@H]2CCN(c3ncccn3)C[C@@H]21 | -68.3%
98 | CCN1C[C@H]2C3(CCN(C(C)=O)CC3)CC[C@@]2(C(=O)N(C)C)C1 | -104%
99 | CC(C)CNC(=O)[C@H]1CCS(=O)(=O)[C@@H]2CN(Cc3cccc(Cl)c3)C[C@H]12 | -7.06%
100 | c1ncn(Cc2cnc3n2CCN(Cc2ccsc2)CC3)n1 | 6.2%
101 | Brc1ccc(CNCc2nnc3n2CCC3)s1 | -4.2%
102 | O=S(=O)(C1CC1)N1CCO[C@H]2[C@@H](Oc3cccnc3)CC[C@@H]21 | -5.96%
103 | CCO[C@@H]1CCN(C(=O)c2ccc[nH]2)[C@@H]1Cc1cccnc1 | -80.2%
104 | O=C1CCC2(CCCN(Cc3nccs3)C2)N1CC1CC1 (configuration not stated) | -68.4%
105 | O=C1COC2(CCN(CC3CC3)CC2)CN1c1ccccc1 | -14.6%
106 | O=C(C1CC1)N1CCOC2(CCNCC2)C1 | -112%
107 | Cc1ccc(C(=O)N2CCC3(CCCN(c4ncc(F)cn4)C3)C2)cn1 (configuration not stated) | -106%
